Data from ChEMBL document CHEMBL2375294, “Synthesis, structure-activity relationship analysis and kinetics study of reductive derivatives of flavonoids as Helicobacter pylori urease inhibitors” (Eur J Med Chem, 2013).

The compounds below were run against T1, Urease subunit alpha/Urease subunit beta (Helicobacter pylori (strain ATCC 700392 / 26695) (Campylobacterpylori), UniProt P69996) (assay: Competitive inhibition of Helicobacter pylori ATCC 43504 urease using urea as substrate by Lineweaver-Burk/Dixon plot analysis).
Procedure, shortened: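 Crude urease from H. pylori ATCC 43504, grown 24 h at 37 °C under microaerobic conditions in Brucella broth with 10% heat-inactivated horse serum. Enzyme (10 U) was pre-incubated with inhibitor for 1.5 h at room temperature. Ammonia was read by the indophenol method while urea varied at several inhibitor levels. Ki came from a Lineweaver–Burk slope replot x-intercept or a Dixon plot intersection. Run in triplicate.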

T1 sequence (P69996 whole entry): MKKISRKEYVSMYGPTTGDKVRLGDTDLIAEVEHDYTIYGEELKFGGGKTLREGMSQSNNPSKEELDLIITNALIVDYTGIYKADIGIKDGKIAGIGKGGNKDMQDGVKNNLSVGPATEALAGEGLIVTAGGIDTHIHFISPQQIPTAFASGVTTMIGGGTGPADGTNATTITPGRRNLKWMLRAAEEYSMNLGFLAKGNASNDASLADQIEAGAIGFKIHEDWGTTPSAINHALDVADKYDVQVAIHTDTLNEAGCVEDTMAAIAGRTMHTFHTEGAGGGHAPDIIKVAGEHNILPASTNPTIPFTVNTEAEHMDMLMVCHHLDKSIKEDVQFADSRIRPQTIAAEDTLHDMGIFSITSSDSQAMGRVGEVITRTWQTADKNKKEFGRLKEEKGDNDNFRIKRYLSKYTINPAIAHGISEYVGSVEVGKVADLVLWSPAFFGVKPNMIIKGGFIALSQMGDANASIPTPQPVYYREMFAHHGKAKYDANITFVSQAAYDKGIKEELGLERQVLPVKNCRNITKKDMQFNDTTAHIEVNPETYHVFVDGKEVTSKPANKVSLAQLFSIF
T1 sequence (P14916 whole entry, further chain): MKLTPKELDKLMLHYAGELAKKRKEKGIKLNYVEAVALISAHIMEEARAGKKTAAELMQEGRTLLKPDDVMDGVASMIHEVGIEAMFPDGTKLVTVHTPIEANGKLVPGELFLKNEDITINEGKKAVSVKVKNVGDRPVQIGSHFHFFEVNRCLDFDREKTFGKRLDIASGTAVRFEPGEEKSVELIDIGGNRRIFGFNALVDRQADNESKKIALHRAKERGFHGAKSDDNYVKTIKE

`Oc1ccc(C2=COc3c(ccc(O)c3O)C2)cc1` gave a Ki of 0.641 µM.

Each compound was assayed against Urease subunit alpha/Urease subunit beta (Helicobacter pylori (strain ATCC 700392 / 26695) (Campylobacterpylori)) (UniProt P69996+P14916) (assay: Ratio of acetohydroxamic acid IC50 to compound IC50 for Helicobacter pylori ATCC 43504 urease).
Sequence of Urease subunit alpha/Urease subunit beta (Helicobacter pylori (strain ATCC 700392 / 26695) (Campylobacterpylori)) (P14916 whole entry, looked up): as the sequence (P14916 whole entry, further chain) above
Sequence of Urease subunit alpha/Urease subunit beta (Helicobacter pylori (strain ATCC 700392 / 26695) (Campylobacterpylori)) (P69996 whole entry, looked up): as the sequence (P69996 whole entry) above

With `Oc1ccc(C2=COc3c(ccc(O)c3O)C2)cc1` the Ratio IC50 was 20.

What follows are compounds tested against T1, Urease subunit alpha/Urease subunit beta (assay: Inhibition of Helicobacter pylori ATCC 43504 urease-mediated ammonia production preincubated for 1.5 hrs by indophenol method).

In order of falling IC50:
1. COc1ccc(C2CC(O)c3c(OC)c(OC)c(OC)c(OC)c3O2)cc1 (stereo not given)  4850 µM
2. COc1ccc(-c2cc(=O)c3c(OC)c(OC)c(OC)c(OC)c3o2)cc1 [TANGERETIN]  4630 µM
3. COc1ccc(C2C=Cc3c(OC)c(OC)c(OC)c(OC)c3O2)cc1 (stereo not given)  4170 µM
4. COc1ccc(C2COc3cc(OC)ccc3C2O)cc1 (stereo not given)  3870 µM
5. COc1ccc(C2=CCc3c(OC)c(OC)c(OC)c(OC)c3O2)cc1  3790 µM
6. COc1ccc(-c2coc3cc(OC)ccc3c2=O)cc1  3530 µM
7. COc1ccc(C(C)C(=O)c2ccc(OC)cc2O)cc1 (stereo not given)  2180 µM
8. COc1cc(OC)c2c(=O)cc(-c3ccccc3)oc2c1 [CHRYSIN DIMETHYL ETHER]  2180 µM
9. COc1ccc(-c2coc3cc(O)ccc3c2=O)cc1 [FORMONONETIN]  2000 µM
10. COc1ccc(C2COc3cc(OC)ccc3C2)cc1 (stereo not given)  1780 µM
11. COc1cc(O)c(C(=O)CCc2ccccc2)c(OC)c1  1670 µM
12. COc1cc(O)c(C(=O)/C=C/c2ccccc2)c(OC)c1 [FLAVOKAWAIN B]  1220 µM
13. COc1ccc(C(C)C(=O)c2ccc(O)cc2O)cc1 (stereo not given)  1050 µM
14. COc1cc(O)c(C(=O)CCc2ccccc2)c(O)c1  978 µM
15. O=c1c(-c2ccc(O)cc2)coc2cc(O)ccc12 [DAIDZEIN]  556 µM
16. COc1ccc(C2COc3cc(O)ccc3C2)cc1 (stereo not given)  358 µM
17. O=C1CC(c2ccc(O)cc2)Oc2cc(O)cc(O)c21 (stereo not given)  328 µM
18. O=c1cc(-c2ccccc2)oc2cc(O)cc(O)c12 [CHRYSIN]  302 µM
19. O=c1cc(-c2ccccc2)oc2cc(O)c(O)c(O)c12 [BAICALEIN]  291 µM
20. O=c1cc(-c2ccc(O)cc2)oc2cc(O)cc(O)c12 [APIGENIN]  138 µM
21. Oc1ccc(C2COc3cc(O)ccc3C2)cc1 (stereo not given)  92.9 µM
22. COc1ccc(C2=COc3cc(O)ccc3C2)cc1  86.2 µM
23. O=c1cc(-c2ccc(O)c(O)c2)oc2cc(O)cc(O)c12 [LUTEOLIN]  35.4 µM
24. Oc1cc(O)c2c(c1)OC(c1ccccc1)C=C2 (stereo not given)  33.2 µM
25. Oc1cc2c(c(O)c1O)C=CC(c1ccccc1)O2 (stereo not given)  22.1 µM
26. O=c1c(O)c(-c2ccc(O)c(O)c2)oc2cc(O)cc(O)c12 [QUERCETIN]  11 µM
27. Oc1cc(O)c2c(c1)OC(c1ccc(O)c(O)c1)C=C2 (stereo not given)  4.42 µM
28. Oc1ccc(C2=COc3c(ccc(O)c3O)C2)cc1  0.85 µM
